Data from ChEMBL document CHEMBL1137677, “Synthesis, pharmacological screening, quantum chemical and in vitro permeability studies of N-Mannich bases of benzimidazoles through bovine cornea” (Eur J Med Chem, 2009).

Tests used:
[1] = tested on: Rattus norvegicus; test: Antiinflammatory activity in Wistar albino rat assessed as reduction in formalin-induced paw edema volume at 200 mg/kg, po administered 30 mins prior to formalin challenge measured after 90 mins by plethysmography; type: functional; design: scale not given: the % may be the effect or the level left
How it was run: (§1)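 Wistar albino rats received the compound orally as a suspension in 1% carboxymethyl cellulose, 30 min before subplantar formalin (0.1 mL of 1% w/v). Paw volume was read by plethysmography at 30, 60, 90 and 120 min after formalin and expressed as % reduction of edema. Significance was tested by Student's t-test.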

[2] = tested on: Rattus norvegicus; test: Antiinflammatory activity in Wistar albino rat assessed as reduction in formalin-induced paw edema volume at 200 mg/kg, po administered 30 mins prior to formalin challenge measured after 60 mins by plethysmography; type: functional; design: scale not given: the % may be the effect or the level left; how it was run: as §1
[3] = tested on: Rattus norvegicus; test: Antiinflammatory activity in Wistar albino rat assessed as reduction in formalin-induced paw edema volume at 200 mg/kg, po administered 30 mins prior to formalin challenge measured after 30 mins by plethysmography; type: functional; design: scale not given: the % may be the effect or the level left; how it was run: as §1
[4] = tested on: Mus musculus; test: Analgesic activity in Wistar albino mouse assessed as protection against acetic acid-induced writhing at 100 mg/kg, po administered 30 mins prior to acetic acid challenge measured after 30 mins; type: functional
How it was run: (§2)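 Wistar albino mice of either sex were dosed orally by gavage with a suspension in 1% carboxymethyl cellulose, 30 min before the writhing agent (0.6% v/v aqueous acetic acid, 1 mL/100 g). Writhings were counted over 30 min and expressed as percentage protection. Significance was tested by Student's t-test.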

[5] = Acute toxicity in po dosed Wistar albino mouse assessed as mortality after 24 hrs by Karber's arithmetical method; type: organism-based; settings: in vivo
How it was run: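 Wistar albino mice of either sex, six per group; compounds given orally by gavage as suspension in 1% carboxymethyl cellulose at 100, 200, 400, 800 or 1000 mg/kg. Mortality recorded over 24 h; LD50 calculated by Karber's arithmetical method.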

[6] = tested on: Rattus norvegicus; test: Antiinflammatory activity in Wistar albino rat assessed as reduction in formalin-induced paw edema volume at 200 mg/kg, po administered 30 mins prior to formalin challenge measured after 120 mins by plethysmography; type: functional; design: scale not given: the % may be the effect or the level left; how it was run: as §1
[7] = Apparent permeability across bovine cornea assessed as lag time of permeation by UV-visible spectrophotometer; type: ADME, tissue-based, Bos taurus; settings: cattle
How it was run: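 Fresh bovine cornea, taken within 1 h of sacrifice with lens and iris removed, was mounted in a side-by-side perfusion cell. Donor held 7 mL of drug in 0.01 M methanolic phosphate buffer, pH 7. Receptor was sampled 1 mL every 15 min for 3 h and replaced with buffer pre-equilibrated at 37 °C. Drug was quantified by UV-vis absorbance. Lag time is the time to reach a steady concentration gradient across the membrane.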

[8] = tested on: Mus musculus; test: Analgesic activity in Wistar albino mouse assessed as protection against acetic acid-induced writhing at 200 mg/kg, po administered 30 mins prior to acetic acid challenge measured after 30 mins; type: functional; how it was run: as §2
[9] = tested on: Rattus norvegicus; test: Antiinflammatory activity in Wistar albino rat assessed as reduction in formalin-induced paw edema volume at 40 mg/kg, po administered 30 mins prior to formalin challenge measured after 30 mins by plethysmography; type: functional; design: scale not given: the % may be the effect or the level left; how it was run: as §1
[10] = tested on: Mus musculus; test: Analgesic activity in Wistar albino mouse assessed as protection against acetic acid-induced writhing at 40 mg/kg, po administered 30 mins prior to acetic acid challenge measured after 30 mins; type: functional; how it was run: as §2
[11] = tested on: Mus musculus; test: Analgesic activity in Wistar albino mouse assessed as protection against acetic acid-induced writhing at 20 mg/kg, po administered 30 mins prior to acetic acid challenge measured after 30 mins; type: functional; how it was run: as §2
[12] = tested on: Rattus norvegicus; test: Antiinflammatory activity in Wistar albino rat assessed as reduction in formalin-induced paw edema volume at 40 mg/kg, po administered 30 mins prior to formalin challenge measured after 60 mins by plethysmography; type: functional; design: scale not given: the % may be the effect or the level left; how it was run: as §1
[13] = tested on: Rattus norvegicus; test: Antiinflammatory activity in Wistar albino rat assessed as reduction in formalin-induced paw edema volume at 40 mg/kg, po administered 30 mins prior to formalin challenge measured after 120 mins by plethysmography; type: functional; design: scale not given: the % may be the effect or the level left; how it was run: as §1
[14] = tested on: Rattus norvegicus; test: Antiinflammatory activity in Wistar albino rat assessed as reduction in formalin-induced paw edema volume at 40 mg/kg, po administered 30 mins prior to formalin challenge measured after 90 mins by plethysmography; type: functional; design: scale not given: the % may be the effect or the level left; how it was run: as §1
[15] = tested on: Rattus norvegicus; test: Antiinflammatory activity in Wistar albino rat assessed as reduction in formalin-induced paw edema volume at 50 mg/kg, po administered 30 mins prior to formalin challenge measured after 60 mins by plethysmography; type: functional; design: scale not given: the % may be the effect or the level left
How it was run: (§3)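 Standard-drug arm, given orally to Wistar albino rats 30 min before subplantar formalin (0.1 mL of 1% w/v). Paw volumes were measured by plethysmography at 30, 60, 90 and 120 min post-formalin and expressed as % reduction of edema.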

[16] = tested on: Rattus norvegicus; test: Antiinflammatory activity in Wistar albino rat assessed as reduction in formalin-induced paw edema volume at 50 mg/kg, po administered 30 mins prior to formalin challenge measured after 120 mins by plethysmography; type: functional; design: scale not given: the % may be the effect or the level left; how it was run: as §3
[17] = tested on: Rattus norvegicus; test: Antiinflammatory activity in Wistar albino rat assessed as reduction in formalin-induced paw edema volume at 50 mg/kg, po administered 30 mins prior to formalin challenge measured after 30 mins by plethysmography; type: functional; design: scale not given: the % may be the effect or the level left; how it was run: as §3
[18] = tested on: Rattus norvegicus; test: Antiinflammatory activity in Wistar albino rat assessed as reduction in formalin-induced paw edema volume at 50 mg/kg, po administered 30 mins prior to formalin challenge measured after 90 mins by plethysmography; type: functional; design: scale not given: the % may be the effect or the level left; how it was run: as §3

Row | Compound | Activity [4] [%] | LD50 at 24 h [5] [mg/kg] | Tlag [7] [min] | Activity [9] [%] | Activity [10] [%] | Activity [11] [%] | Activity [12] [%] | Activity [13] [%] | Activity [14] [%] | other results
1 | CCN(CC)Cn1cnc2ccccc21 | 11.35 | > 1000 | 16.79 |  |  |  |  |  |  | Activity [1]: 63%; Activity [2]: 59%; Activity [3]: 28%; Activity [6]: 61%; Activity [8]: 43.8%
2 | C(=C\c1nc2ccccc2n1CN1CCCCC1)/c1ccccc1 |  | 180 | 4.51 | 48 | 43.8 | 29.56 | 56 | 62 | 59 | 
3 | Cc1nc2ccccc2[nH]1 |  |  | 11.68 |  |  |  |  |  |  | 
4 | O=C(O)Cc1ccccc1Nc1c(Cl)cccc1Cl [DICLOFENAC] |  |  | 3.36 |  |  |  |  |  |  | Activity [15]: 65%; Activity [16]: 65%; Activity [17]: 48%; Activity [18]: 64%
5 | c1ccc2[nH]cnc2c1 [BENZIMIDAZOLE] |  |  | 18.81 |  |  |  |  |  |  | 
6 | CC(=O)Nc1ccc(O)cc1 [ACETAMINOPHEN] | 47.76 |  | 1.55 |  |  |  |  |  |  | 
7 | CCN(CC)Cn1c(/C=C/c2ccccc2)nc2ccccc21 |  | 175 | 4.9 | 20 | 47.49 | 32.2 | 50 | 56 | 51 | 
8 | C(=C\c1nc2ccccc2n1CN1CCOCC1)/c1ccccc1 |  | 200 | 7.33 | 52 | 27.45 | 20.58 | 59 | 70 | 74 | 
9 | C(=C\c1nc2ccccc2[nH]1)/c1ccccc1 |  |  | 9.57 |  |  |  |  |  |  | 
10 | CN(C)Cn1cnc2ccccc21 | 25.87 | > 1000 | 15.31 |  |  |  |  |  |  | Activity [1]: 64%; Activity [2]: 51%; Activity [3]: 48%; Activity [6]: 53%; Activity [8]: 31.4%
